Data published in article PMC8489566 (ACS nano, 2020).

What was measured:
human THP-1 macrophages = format: cell-based
[1] = system: mouse-derived J774A.1 macrophages; format: cell-based
Procedure, shortened: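 J774A.1 macrophages plated 24 h in RPMI with 10% FBS, then treated with test compound (20 nM, 1 μM or 50 μM) for 1 h at 37 °C and washed; positive control was 5 μg/mL rat anti-mouse SIRPα. Human RBCs were EDTA-washed, opsonized with 20 μg/mL rabbit anti-RBC IgG (1 h, RT), and PKH26-labelled. They were added at 10:1 for 1 h at 37 °C, then fixed and Hoechst-stained for fluorescence imaging.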

SIRPα = assay: CD47-Fc inhibition assay; format: binding, human; settings: THP-1 macrophages, 1 μM or 50 μM peptide 1 h, Fc-receptor blockade, 2 μg/mL CD47-Fc, anti-Fc fluorescence, n = 2 sets of triplicates

nS-wt: CD47's eight amino acid binding loop, wild-type nano-Self peptide, C-terminal amide
phagocytosis levels at maximum peptide concentration (human THP-1 macrophages; 50 μM peptide, opsonized RBCs): well above those for nS-X and nS-XX controls | macrophages that internalize opsonized RBCs, peptide combined with anti-RBC (human THP-1 macrophages; maximum peptide concentration (50 μM), anti-RBC ~133 nM, n = 3): ~ 30% | phagocytosis compared with anti-CD47 (human THP-1 macrophages; saturating peptide, opsonized RBCs): gives the same result as anti-CD47 | phagocytosis by mouse macrophages ([1]; J774A.1 macrophages, opsonized RBCs, high concentrations (50 μM)): matches anti-CD47 blockade effects | effective activity in the mouse macrophage assay relative to the human assay ([1]; weaker in mouse than in human macrophages): ~ 100 fold | level of inhibition of CD47-Fc binding to macrophages (SIRPα): inhibited
